Assay results taken from ChEMBL document CHEMBL2401620, “Molecular design, synthesis and biological evaluation of BP-O-DAPY and O-DAPY derivatives as non-nucleoside HIV-1 reverse transcriptase inhibitors” (Eur J Med Chem, 2013).

Assays:
[1] = Cytotoxicity against human MT4 cells after 5 days by MTT assay; type: cell-based
Method in brief: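 Mock-infected MT-4 cells at 6 × 10⁵ cells/mL received medium instead of virus, with serial 5-fold compound dilutions in triplicate. After 5 days, viability was read by MTT at 540 and 690 nm.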

[2] = tested on: Human immunodeficiency virus 1; assay: Antiviral activity against HIV1 RES056 expressing RT K103N/Y181C mutant infected in human MT4 cells assessed as inhibition of virus-induced cytopathic effect after 5 days by MTT assay; type: functional, organism-based; conditions: Human immunodeficiency virus 1, RES056, MT4, 120 h
Method in brief: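 MT-4 cells, exponentially growing, spun 5 min at 220 g and resuspended at 6 × 10⁵ cells/mL, then infected with 100-300 CCID₅₀ virus stock. Serial 5-fold compound dilutions were added from 10× stocks, in triplicate alongside mock-infected wells. Viability was read by MTT at 540 and 690 nm. EC₅₀ is the concentration giving 50% protection from cytopathic effect, using median OD of three wells.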

[3] = Selectivity index, ratio of CC50 for human MT4 cells to EC50 for HIV1 3B; type: toxicity, cell-based; conditions: read-out: Ratio CC50/EC50
Method in brief: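 SI is CC50 in mock-infected MT-4 cells divided by EC50 against HIV-1 IIIB. Both come from the same 5-day MTT assay, with serial 5-fold dilutions in triplicate wells.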

[4] = tested on: Human immunodeficiency virus 1; assay: Antiviral activity against HIV1 3B infected in human MT4 cells assessed as inhibition of virus-induced cytopathic effect after 5 days by MTT assay; type: functional, organism-based; conditions: Human immunodeficiency virus 1, 3B, MT4, 120 h
Method in brief: (§1)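 MT-4 cells, spun 5 min at 220 g, resuspended at 6 × 10⁵ cells/mL, infected with virus stock at 100-300 CCID50. Serial 5-fold compound dilutions were added at the start, in triplicate wells. After 5 days, viability was read by MTT reduction at 540 and 690 nm.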

[5] = tested on: Human immunodeficiency virus 2; assay: Antiviral activity against HIV2 ROD infected in human MT4 cells assessed as inhibition of virus-induced cytopathic effect after 5 days by MTT assay; type: functional, organism-based; conditions: Human immunodeficiency virus 2, ISOLATE ROD, MT4, 120 h; method in brief: as §1
[6] = target: Human immunodeficiency virus type 1 reverse transcriptase (Human immunodeficiency virus 1, UniProt Q72547); assay: Inhibition of recombinant wild type HIV1 RT using poly(rA)/oligo(dT)16 as template after 40 mins by spectrofluorometric analysis
[7] = tested on: Human immunodeficiency virus 1; assay: Ratio of delavirdine EC50 to compound EC50 for HIV1 3B; type: functional
[8] = tested on: Human immunodeficiency virus 1; assay: Ratio of nevirapine EC50 to compound EC50 for HIV1 3B; type: functional
[9] = target: Human immunodeficiency virus type 1 reverse transcriptase (Human immunodeficiency virus 1, UniProt Q72547, K103N/Y181C); assay: Inhibition of HIV RT K103N/Y181C mutant by cell based assay
Method in brief: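 Serial 5-fold compound dilutions in triplicate wells, with parallel mock-infected wells. After 5 days, viability was read by MTT reduction at 540 and 690 nm. The median OD of three wells gave EC₅₀, the concentration giving 50% protection from viral cytopathic effect.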

| SMILES | CC50 at 120 h [1] [µM] | EC50 [2] [µM] | selectivity ratio [3] | EC50 [4] [µM] | EC50 [5] [µM] | IC50 [6] [µM] | Ratio EC50 [7] | Ratio EC50 [8] | EC50 [9] [µM] |
| --- | --- | --- | --- | --- | --- | --- | --- | --- | --- |
| Cc1ccc(C(=O)c2cc(Cl)ccc2Oc2ccnc(Nc3ccc(C#N)cc3)n2)cc1 | 1.71 | > 1.71 | < 1 | > 1.71 | > 1.71 |  |  |  |  |
| Cc1cc(C)cc(C(=O)c2cc(Cl)ccc2Oc2ccnc(Nc3ccc(C#N)cc3)n2)c1 | 28.8 | > 28.8 | 36 | 0.79 | > 28.8 | 3.22 |  |  |  |
| Cc1ccccc1C(=O)c1cc(Cl)ccc1Oc1ccnc(Nc2ccc(C#N)cc2)n1 | 28.8 | > 28.8 | 21 | 1.36 | > 28.8 | 3.45 |  |  |  |
| COc1ccc(C(=O)c2ccccc2)c(Oc2ccnc(Nc3ccc(C#N)cc3)n2)c1 | 0.76 | > 0.76 | < 1 | > 0.76 | > 0.76 |  |  |  |  |
| N#Cc1ccc(Nc2nccc(Oc3ccc(C(=O)c4ccc(O)cc4)cc3)n2)cc1 | 19.4 | > 19.4 | 7 | 2.72 | > 19.4 | 7.13 |  |  |  |
| N#Cc1ccc(Nc2nccc(Oc3ccc(OCc4ccccc4)cc3)n2)cc1 | > 317 | > 317 | > 7 | 46.1 | > 317 | 31 |  |  |  |
| COCCc1ccc(Oc2ccnc(Nc3ccc(C#N)cc3)n2)cc1 | 93.2 | ≥ 93.2 | 359 | 0.26 | ≥ 46.2 | 2.69 |  |  |  |
| Cc1ccc(C(=O)c2cc(Cl)ccc2Oc2cc(C)nc(Nc3ccc(C#N)cc3)n2)cc1 | 26.6 | > 26.6 | < 1 | > 26.6 | > 26.6 |  |  |  |  |
| Cc1cc(C)cc(C(=O)c2cc(Cl)ccc2Oc2cc(C)nc(Nc3ccc(C#N)cc3)n2)c1 | 37.1 | > 37.1 | < 1 | > 37.1 | > 37.1 |  |  |  |  |
| Cc1cc(Oc2ccc(Cl)cc2C(=O)c2ccccc2C)nc(Nc2ccc(C#N)cc2)n1 | 4.24 | > 4.24 | < 1 | > 4.24 | > 4.24 |  |  |  |  |
| COc1ccc(C(=O)c2ccccc2)c(Oc2cc(C)nc(Nc3ccc(C#N)cc3)n2)c1 | 4.9 | > 4.9 | < 1 | > 4.9 | > 4.9 |  |  |  |  |
| Cc1cc(Oc2ccc(C(=O)c3ccc(O)cc3)cc2)nc(Nc2ccc(C#N)cc2)n1 | 32 | > 32 | ≤ 6 | ≥ 5.18 | > 32 | 16.9 |  |  |  |
| Cc1cc(Oc2ccc(OCc3ccccc3)cc2)nc(Nc2ccc(C#N)cc2)n1 | 27.7 | > 27.7 | 6 | 4.31 | > 27.7 | 17.4 |  |  |  |
| COCCc1ccc(Oc2cc(C)nc(Nc3ccc(C#N)cc3)n2)cc1 | 13.8 | > 13.8 | 18 | 0.79 | > 13.8 | 11.6 |  |  |  |
| Cc1ccc(C(=O)c2cc(Cl)ccc2Oc2nc(Nc3ccc(C#N)cc3)ncc2C)cc1 | ≥ 0.83 | > 0.83 | < 1 | 3.79 | > 0.83 |  |  |  |  |
| Cc1cc(C)cc(C(=O)c2cc(Cl)ccc2Oc2nc(Nc3ccc(C#N)cc3)ncc2C)c1 | 13.4 | > 13.4 | 9 | 1.48 | > 13.4 | 3.06 |  |  |  |
| Cc1ccccc1C(=O)c1cc(Cl)ccc1Oc1nc(Nc2ccc(C#N)cc2)ncc1C | 24.2 | > 24.2 | 22 | 1.09 | > 24.2 | 5.23 |  |  |  |
| COc1ccc(C(=O)c2ccccc2)c(Oc2nc(Nc3ccc(C#N)cc3)ncc2C)c1 | 7.42 | > 7.42 | ≤ 2 | ≥ 3.51 | > 7.42 |  |  |  |  |
| Cc1cnc(Nc2ccc(C#N)cc2)nc1Oc1ccc(C(=O)c2ccc(O)cc2)cc1 | > 296 | > 296 | > 82 | 3.61 | > 296 | 5.21 |  |  |  |
| Cc1cnc(Nc2ccc(C#N)cc2)nc1Oc1ccc(OCc2ccccc2)cc1 | 170 | > 170 | 29 | > 170 | > 170 |  |  |  |  |
| COCCc1ccc(Oc2nc(Nc3ccc(C#N)cc3)ncc2C)cc1 | > 347 | > 347 | > 6260 | 0.06 | > 347 | 1.27 | 1.8 | 1.8 |  |
| CC(C)Nc1cccnc1N1CCN(C(=O)c2cc3cc(NS(C)(=O)=O)ccc3[nH]2)CC1 [DELAVIRDINE] | > 36.2 | > 36.2 |  | 0.11 | > 36.2 |  |  |  |  |
| O=C1Nc2ccc(Cl)cc2[C@@](C#CC2CC2)(C(F)(F)F)O1 [EFAVIRENZ] | > 6.34 |  |  | 0.01 | > 6.34 |  |  |  |  |
| Cc1ccnc2c1NC(=O)c1cccnc1N2C1CC1 [NEVIRAPINE] | > 15 | 5.12 |  |  | > 15 |  |  |  |  |
| Cc1cc(/C=C/C#N)cc(C)c1Nc1ccnc(Nc2ccc(C#N)cc2)n1 [RILPIVIRINE] |  |  |  |  |  |  |  |  | 0.0008 |
| Cc1cn([C@H]2C[C@H](N=[N+]=[N-])[C@@H](CO)O2)c(=O)[nH]c1=O [ZIDOVUDINE] | > 93.5 | 0.01 | > 14400 | 0.01 | 0.01 |  |  |  |  |
